Tests used:
[1] = target: Tyrosine-protein kinase BTK (Homo sapiens) (UniProt Q06187); test: Inhibition of human recombinant BTK at 40 nM in presence of ATP by radiometric assay relative to control
[2] = target: T1, Serine/threonine-protein kinase Nek1 (Homo sapiens) (UniProt Q96PY6); test: Inhibition of human recombinant NEK1 at 40 nM related to control ULK1
T1 sequence (whole entry): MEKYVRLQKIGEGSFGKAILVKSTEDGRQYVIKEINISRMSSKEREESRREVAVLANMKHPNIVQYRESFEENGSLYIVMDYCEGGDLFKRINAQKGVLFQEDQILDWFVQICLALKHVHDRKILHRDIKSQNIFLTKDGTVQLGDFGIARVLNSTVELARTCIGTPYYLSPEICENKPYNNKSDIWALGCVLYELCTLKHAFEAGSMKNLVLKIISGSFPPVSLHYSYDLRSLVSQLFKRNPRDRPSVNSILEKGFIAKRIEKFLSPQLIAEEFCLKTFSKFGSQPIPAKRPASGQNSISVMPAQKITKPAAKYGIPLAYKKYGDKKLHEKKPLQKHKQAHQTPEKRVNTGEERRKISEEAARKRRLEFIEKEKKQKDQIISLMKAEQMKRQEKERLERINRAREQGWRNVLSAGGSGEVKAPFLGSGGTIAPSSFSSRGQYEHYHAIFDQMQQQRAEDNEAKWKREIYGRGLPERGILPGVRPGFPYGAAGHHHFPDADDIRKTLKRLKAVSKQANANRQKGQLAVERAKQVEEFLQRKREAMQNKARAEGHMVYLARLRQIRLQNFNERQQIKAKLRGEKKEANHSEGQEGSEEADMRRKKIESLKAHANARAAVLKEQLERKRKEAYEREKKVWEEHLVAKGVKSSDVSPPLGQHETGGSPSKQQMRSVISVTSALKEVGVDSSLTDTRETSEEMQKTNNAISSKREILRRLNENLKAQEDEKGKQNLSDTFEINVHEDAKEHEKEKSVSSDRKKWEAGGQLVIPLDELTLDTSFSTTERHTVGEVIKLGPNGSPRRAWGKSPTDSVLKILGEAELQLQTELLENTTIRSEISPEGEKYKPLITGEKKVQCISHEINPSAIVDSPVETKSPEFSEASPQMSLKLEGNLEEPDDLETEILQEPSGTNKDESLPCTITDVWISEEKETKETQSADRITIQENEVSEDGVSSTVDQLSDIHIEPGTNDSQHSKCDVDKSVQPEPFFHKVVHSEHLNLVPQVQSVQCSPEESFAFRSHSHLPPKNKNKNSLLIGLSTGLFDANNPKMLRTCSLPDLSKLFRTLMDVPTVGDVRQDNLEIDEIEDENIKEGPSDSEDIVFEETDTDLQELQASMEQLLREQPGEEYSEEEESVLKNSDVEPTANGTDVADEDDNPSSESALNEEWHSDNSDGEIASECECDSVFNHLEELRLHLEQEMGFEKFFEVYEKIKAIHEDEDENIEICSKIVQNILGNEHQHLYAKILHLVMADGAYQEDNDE

[3] = target: Calcium/calmodulin-dependent protein kinase type II subunit gamma (Homo sapiens) (UniProt Q13555); test: Inhibition of human recombinant CaMK2g at 15 nM in presence of ATP by radiometric assay relative to control
[4] = target: Serine/threonine-protein kinase PAK 6 (Homo sapiens) (UniProt Q9NQU5); test: Inhibition of human recombinant PAK6 at 15 nM related to control ULK1
[5] = target: T2, cGMP-dependent protein kinase 1 (Homo sapiens) (UniProt Q13976); test: Inhibition of human recombinant PKG1 at 15 nM related to control ULK1
T2 sequence (whole entry): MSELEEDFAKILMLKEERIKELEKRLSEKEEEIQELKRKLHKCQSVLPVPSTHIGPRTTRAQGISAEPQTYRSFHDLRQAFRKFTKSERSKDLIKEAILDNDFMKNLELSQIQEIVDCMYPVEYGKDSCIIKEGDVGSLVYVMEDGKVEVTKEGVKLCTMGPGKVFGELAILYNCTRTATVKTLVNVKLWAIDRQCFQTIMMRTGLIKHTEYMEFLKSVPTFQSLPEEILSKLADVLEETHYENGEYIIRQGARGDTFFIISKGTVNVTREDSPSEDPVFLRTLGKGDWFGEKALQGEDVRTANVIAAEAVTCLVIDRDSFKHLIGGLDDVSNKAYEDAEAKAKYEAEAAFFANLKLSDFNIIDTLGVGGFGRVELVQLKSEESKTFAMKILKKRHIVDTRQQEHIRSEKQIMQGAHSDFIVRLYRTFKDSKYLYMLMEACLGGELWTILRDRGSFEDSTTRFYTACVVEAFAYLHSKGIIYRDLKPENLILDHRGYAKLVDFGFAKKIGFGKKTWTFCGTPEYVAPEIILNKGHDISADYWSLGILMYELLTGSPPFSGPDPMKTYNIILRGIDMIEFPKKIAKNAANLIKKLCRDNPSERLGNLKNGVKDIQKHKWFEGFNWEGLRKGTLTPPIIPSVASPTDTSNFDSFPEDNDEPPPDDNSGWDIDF

[6] = target: Serine-protein kinase ATM (Homo sapiens) (UniProt Q13315); test: Inhibition of human recombinant ATM at 15 nM related to control ULK1
Chain of Serine-protein kinase ATM (Homo sapiens) (Q13315 whole entry): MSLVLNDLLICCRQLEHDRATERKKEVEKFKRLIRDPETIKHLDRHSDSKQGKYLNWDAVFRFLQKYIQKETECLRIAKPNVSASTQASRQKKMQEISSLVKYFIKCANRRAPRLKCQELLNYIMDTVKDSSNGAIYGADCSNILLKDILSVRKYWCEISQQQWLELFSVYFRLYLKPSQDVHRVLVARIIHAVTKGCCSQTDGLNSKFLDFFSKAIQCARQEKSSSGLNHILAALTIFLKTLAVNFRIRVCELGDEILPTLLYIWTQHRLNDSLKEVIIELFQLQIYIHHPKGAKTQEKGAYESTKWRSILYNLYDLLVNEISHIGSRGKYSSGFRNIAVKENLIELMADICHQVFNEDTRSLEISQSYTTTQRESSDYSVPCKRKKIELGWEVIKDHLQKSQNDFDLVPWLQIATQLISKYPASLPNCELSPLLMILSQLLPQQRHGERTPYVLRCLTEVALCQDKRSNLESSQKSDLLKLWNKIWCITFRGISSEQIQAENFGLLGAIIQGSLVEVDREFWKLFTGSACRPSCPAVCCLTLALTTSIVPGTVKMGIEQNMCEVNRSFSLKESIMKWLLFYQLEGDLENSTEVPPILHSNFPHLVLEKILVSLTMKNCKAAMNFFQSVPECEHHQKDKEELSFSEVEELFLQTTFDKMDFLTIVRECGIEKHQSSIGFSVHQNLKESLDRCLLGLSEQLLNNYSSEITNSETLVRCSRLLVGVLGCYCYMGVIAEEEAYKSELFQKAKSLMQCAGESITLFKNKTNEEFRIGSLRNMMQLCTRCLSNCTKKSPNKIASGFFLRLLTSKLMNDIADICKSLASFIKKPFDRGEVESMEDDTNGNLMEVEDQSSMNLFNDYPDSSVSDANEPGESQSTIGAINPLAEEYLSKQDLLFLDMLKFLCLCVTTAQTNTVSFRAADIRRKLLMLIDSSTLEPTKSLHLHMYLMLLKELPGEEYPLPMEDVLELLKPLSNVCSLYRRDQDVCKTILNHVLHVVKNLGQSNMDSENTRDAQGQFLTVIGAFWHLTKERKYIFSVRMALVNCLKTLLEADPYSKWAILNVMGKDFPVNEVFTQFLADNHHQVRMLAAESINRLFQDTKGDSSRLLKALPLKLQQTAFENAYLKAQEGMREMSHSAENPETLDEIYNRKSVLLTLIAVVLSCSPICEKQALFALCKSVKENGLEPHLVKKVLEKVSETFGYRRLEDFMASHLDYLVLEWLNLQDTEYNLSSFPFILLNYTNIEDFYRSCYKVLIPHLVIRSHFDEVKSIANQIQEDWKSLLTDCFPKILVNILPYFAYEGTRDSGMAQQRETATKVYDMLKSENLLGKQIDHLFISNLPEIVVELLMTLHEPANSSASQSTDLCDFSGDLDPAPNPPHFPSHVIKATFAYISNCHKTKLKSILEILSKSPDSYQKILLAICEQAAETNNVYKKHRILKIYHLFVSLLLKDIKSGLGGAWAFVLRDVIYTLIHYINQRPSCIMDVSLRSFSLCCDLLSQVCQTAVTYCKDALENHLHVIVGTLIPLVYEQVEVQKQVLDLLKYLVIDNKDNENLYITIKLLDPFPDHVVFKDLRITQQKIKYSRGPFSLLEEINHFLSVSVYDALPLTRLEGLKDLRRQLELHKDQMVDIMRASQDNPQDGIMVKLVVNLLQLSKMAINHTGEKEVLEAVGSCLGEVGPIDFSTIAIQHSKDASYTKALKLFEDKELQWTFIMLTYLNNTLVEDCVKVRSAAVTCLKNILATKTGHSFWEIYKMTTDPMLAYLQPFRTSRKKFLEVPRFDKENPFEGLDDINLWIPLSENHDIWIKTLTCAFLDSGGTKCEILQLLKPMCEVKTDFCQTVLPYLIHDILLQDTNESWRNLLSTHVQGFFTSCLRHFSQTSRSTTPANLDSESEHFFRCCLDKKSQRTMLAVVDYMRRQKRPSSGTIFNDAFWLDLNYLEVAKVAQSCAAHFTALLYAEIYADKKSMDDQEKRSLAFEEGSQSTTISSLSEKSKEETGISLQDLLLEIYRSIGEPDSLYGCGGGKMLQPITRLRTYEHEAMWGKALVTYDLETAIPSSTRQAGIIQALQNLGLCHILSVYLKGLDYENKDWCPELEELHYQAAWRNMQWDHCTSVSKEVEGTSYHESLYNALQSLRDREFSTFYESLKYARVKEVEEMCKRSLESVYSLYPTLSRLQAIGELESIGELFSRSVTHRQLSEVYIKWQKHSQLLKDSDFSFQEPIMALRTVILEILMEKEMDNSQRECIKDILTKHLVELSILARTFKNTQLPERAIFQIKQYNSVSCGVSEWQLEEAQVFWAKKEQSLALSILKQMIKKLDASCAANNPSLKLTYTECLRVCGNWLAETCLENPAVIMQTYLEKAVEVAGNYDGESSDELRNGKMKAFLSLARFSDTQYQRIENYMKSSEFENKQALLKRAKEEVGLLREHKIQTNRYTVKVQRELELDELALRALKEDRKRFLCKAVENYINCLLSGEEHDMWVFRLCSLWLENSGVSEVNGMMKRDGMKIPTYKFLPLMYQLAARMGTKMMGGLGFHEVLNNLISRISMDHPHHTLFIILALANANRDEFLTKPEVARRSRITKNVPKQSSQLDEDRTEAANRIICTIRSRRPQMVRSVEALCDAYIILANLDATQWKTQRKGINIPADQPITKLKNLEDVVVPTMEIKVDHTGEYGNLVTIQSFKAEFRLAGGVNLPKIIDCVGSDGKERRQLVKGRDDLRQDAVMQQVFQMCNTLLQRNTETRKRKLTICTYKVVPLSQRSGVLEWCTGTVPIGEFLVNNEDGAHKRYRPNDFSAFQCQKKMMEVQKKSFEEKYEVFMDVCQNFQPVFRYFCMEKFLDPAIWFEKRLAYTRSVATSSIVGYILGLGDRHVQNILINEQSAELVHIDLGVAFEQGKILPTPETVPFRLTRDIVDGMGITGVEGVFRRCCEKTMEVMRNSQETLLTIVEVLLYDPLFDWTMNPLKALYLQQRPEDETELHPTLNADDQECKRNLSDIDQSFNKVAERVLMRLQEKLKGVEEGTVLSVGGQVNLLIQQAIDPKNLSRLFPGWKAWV
Outline: (§1)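 Panel of 327 recombinant human kinases, each assayed in vitro by radiometric activity assay in duplicate at a single inhibitor concentration per compound, chosen with reference to its ULK1 inhibition. Activity remaining was expressed as percent of vehicle control, and percent inhibition was calculated as 100 minus percent activity remaining.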

[7] = target: cAMP-dependent protein kinase catalytic subunit beta (Homo sapiens) (UniProt P22694); test: Inhibition of human recombinant PKACbeta at 15 nM related to control ULK1
[8] = target: Dual specificity protein kinase CLK2 (Homo sapiens) (UniProt P49760); test: Inhibition of human recombinant CLK2 at 15 nM in presence of ATP by radiometric assay relative to control
Chain of Dual specificity protein kinase CLK2 (Homo sapiens) (P49760 whole entry, looked up): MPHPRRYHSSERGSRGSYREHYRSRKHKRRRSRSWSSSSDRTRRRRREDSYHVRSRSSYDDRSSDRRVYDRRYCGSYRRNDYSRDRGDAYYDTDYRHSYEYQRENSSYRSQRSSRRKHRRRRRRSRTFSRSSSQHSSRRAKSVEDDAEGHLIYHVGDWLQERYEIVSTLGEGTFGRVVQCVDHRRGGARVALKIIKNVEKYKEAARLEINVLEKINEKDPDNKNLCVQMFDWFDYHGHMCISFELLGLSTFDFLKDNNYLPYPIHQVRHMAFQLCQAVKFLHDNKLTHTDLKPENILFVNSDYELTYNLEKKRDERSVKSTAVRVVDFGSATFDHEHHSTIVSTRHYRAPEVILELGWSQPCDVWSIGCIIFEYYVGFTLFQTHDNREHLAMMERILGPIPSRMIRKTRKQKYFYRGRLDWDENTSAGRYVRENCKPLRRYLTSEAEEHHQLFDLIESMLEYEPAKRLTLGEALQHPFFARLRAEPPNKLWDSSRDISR

[9] = target: Rho-associated protein kinase 2 (Homo sapiens) (UniProt O75116); test: Inhibition of human recombinant ROCK2 at 15 nM related to control ULK1
[10] = target: Serine-protein kinase ATM (Homo sapiens) (UniProt Q13315); test: Inhibition of human recombinant ATM at 500 nM in presence of ATP by radiometric assay relative to control; outline: as §1
[11] = target: Serine/threonine-protein kinase N1 (Homo sapiens) (UniProt Q16512); test: Inhibition of human recombinant PKN1 at 500 nM related to control ULK1
[12] = target: Angiopoietin-1 receptor (Homo sapiens) (UniProt Q02763); test: Inhibition of human recombinant Tie2 at 500 nM related to control ULK1
Chain of Angiopoietin-1 receptor (Homo sapiens) (Q02763 whole entry): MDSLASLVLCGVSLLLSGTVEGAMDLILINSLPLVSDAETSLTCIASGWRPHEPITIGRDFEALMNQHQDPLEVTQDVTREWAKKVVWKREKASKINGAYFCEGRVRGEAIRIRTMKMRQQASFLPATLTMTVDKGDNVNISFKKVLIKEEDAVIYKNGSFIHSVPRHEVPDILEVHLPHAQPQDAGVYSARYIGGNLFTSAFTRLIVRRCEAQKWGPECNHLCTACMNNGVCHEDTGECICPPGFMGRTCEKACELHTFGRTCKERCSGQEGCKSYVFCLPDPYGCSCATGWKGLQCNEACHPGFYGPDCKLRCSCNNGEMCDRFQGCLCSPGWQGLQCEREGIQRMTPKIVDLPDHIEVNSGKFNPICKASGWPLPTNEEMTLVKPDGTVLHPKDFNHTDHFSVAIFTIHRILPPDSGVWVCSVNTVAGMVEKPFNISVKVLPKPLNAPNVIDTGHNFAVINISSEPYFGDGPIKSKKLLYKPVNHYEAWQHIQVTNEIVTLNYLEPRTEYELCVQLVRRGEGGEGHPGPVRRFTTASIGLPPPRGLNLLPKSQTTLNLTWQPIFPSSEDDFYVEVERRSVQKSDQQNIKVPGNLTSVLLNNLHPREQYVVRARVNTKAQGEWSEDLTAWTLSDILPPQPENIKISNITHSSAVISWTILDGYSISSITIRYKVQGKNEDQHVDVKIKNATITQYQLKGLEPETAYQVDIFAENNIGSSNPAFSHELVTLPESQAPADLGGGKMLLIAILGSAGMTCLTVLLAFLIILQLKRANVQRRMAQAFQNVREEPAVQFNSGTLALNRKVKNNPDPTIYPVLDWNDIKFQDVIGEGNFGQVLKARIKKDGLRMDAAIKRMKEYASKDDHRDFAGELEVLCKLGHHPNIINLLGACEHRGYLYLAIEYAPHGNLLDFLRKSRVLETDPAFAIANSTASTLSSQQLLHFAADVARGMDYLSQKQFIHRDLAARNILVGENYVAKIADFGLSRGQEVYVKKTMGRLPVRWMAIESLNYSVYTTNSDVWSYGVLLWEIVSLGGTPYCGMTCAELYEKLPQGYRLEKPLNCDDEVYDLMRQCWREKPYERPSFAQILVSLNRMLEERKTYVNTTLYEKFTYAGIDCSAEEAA

[13] = target: Ribosomal protein S6 kinase alpha-4 (Homo sapiens) (UniProt O75676); test: Inhibition of human recombinant MSK2 at 500 nM in presence of ATP by radiometric assay relative to control

O=C(N[C@@H](C1CC1)C(F)(F)F)c1cc(-c2cnn3cc(-c4ccc(F)cc4)cnc23)cs1
inhibition [1]: 0%
fold change (FC) [2]: 0

CC(C)[C@H](NC(=O)c1cc(-c2cnn3cc(-c4ccc(OCCN5CCCCC5)cc4)cnc23)cs1)C(F)(F)F
inhibition [3]: 22%
fold change (FC) [4]: 0
fold change (FC) [5]: 0
fold change (FC) [6]: 0.07
fold change (FC) [7]: 0
inhibition [8]: 29%
fold change (FC) [9]: 0

CNC(=O)c1ccccc1Oc1nc(Nc2cc(OC)c(OC)c(OC)c2)ncc1Br
inhibition [10]: 2%
fold change (FC) [11]: 0
fold change (FC) [12]: 0.31
inhibition [13]: 0%
